Bioassay records deposited in PubChem BioAssay by several laboratories.
In the library only some 4.1% were active in any assay of this set; here they are far more common.
KCC2 mod – modulators of human KCC2 chloride dependent transport; AID 1456; B-score of Tl+ flux slope (higher = more flux/activation; lower = inhibition) at 10 µM; Q9H2X9; actives 2.2% (n = 190,000); KCC2 cells, thallium flux FluoZin-2 fluorescence;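 active = thallium flux slope and its plate-corrected score both differing from the plate sample mean at a set confidence after two filtering rounds, in either direction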;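 note: slope of fluorescence scaled to starting intensity during 10 to 20 s after thallium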
hERG protect – shields human hERG channel from block by proarrhythmic agents; Q12809; CHO-hERG, FluxOR thallium flux, dofetilide IC70 present; activation (rescue from dofetilide block), less the hit threshold, % at 10 µM; actives 0.51% (n = 310,000); AID 1511;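 active = activation above the mean of controls blocked by dofetilide plus 5 SD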;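 note: thallium influx through hERG after potassium depolarization seen as dye fluorescence rise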
KCNK9 block – inhibitors of human KCNK9 two-pore domain potassium channel; Q9NPC2; HEK293 KCNK9, FluxOR thallium flux fluorescence; active compounds read low; B-score at 10 µM; actives 1.2% (n = 310,000); AID 488922;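 active = ratio B-score over 3 SD below the library mean, with starting fluorescence within 5 SD of its mean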;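 note: negative B-score means less thallium flux so channel inhibition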
KCNK3 block – human KCNK3 channel inhibition, primary screen. actives 0.84% (n = 340,000). CHO-KCNK3 thallium flux, FluxOR fluorescence; active compounds read low. B-score at 10 µM. O14649;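 active = B-score under library mean minus 4 SD, starting fluorescence ratio at most library mean plus 5 SD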;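 note: more negative B-score means stronger inhibition of thallium flux through KCNK3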
KCNQ1 block – human KCNQ1 channel inhibition | B-score at 10 µM | CHO-K1 KCNQ1, FluxOR thallium flux fluorescence; active compounds read high | AID 2642 | P51787 | actives 1.3% (n = 310,000);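 active = compounds whose thallium flux B-score, printed positive for inhibition, exceeds three library SD while starting fluorescence stays within three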;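 note: channel opened by potassium depolarization with thallium stimulus after 20 min compound exposure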
Target sequence (P51787 whole entry, looked up): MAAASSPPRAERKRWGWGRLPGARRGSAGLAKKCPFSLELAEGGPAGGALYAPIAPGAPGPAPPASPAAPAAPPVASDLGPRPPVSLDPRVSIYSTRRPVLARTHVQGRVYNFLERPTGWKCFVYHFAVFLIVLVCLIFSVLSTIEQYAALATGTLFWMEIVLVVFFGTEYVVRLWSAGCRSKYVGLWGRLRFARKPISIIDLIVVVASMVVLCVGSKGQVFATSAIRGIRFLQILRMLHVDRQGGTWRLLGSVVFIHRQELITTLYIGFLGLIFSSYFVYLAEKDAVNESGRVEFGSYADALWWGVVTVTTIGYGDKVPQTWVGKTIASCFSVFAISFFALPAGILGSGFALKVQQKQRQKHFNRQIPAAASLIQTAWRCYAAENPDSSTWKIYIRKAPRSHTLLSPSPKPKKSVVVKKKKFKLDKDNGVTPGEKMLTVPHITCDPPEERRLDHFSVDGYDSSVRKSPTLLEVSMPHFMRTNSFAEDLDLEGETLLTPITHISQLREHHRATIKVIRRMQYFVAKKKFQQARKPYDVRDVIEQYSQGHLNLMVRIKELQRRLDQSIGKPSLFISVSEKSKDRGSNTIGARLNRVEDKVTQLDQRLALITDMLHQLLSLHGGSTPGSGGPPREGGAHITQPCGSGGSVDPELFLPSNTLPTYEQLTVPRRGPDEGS
KCNQ1 act – potentiates or activates the human KCNQ1 potassium channel; CHO-K1 KCNQ1, thallium flux FluxOR fluorescence; active compounds read high; actives 0.35% (n = 310,000); B-score at 10 µM;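 active = fluorescence ratio B-score, a plate-corrected score, at least three library SD, with initial intensity B-score within 5 SD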
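assay system = CHO-K1 cells stably expressing KCNQ1 | medium = assay buffer, equal DMSO in all wells | timing = 37 °C overnight plating, 90-min dark dye load, 20-min compound pretreatment | measured by = kinetic FluxOR thallium fluorescence, 10-s 1-Hz baseline, 110-s post-stimulus read | measure = fluorescence change relative to baseline, converted to B score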
KCC2 secondary – KCC2 (human) modulation, secondary assay; shares compounds with KCC2 mod; HEK293-KCC2, thallium flux, FluoZin2 fluorescence; active compounds read high; normalised thallium flux (F/F0 slope) at 10 µM; actives 15% (n = 3,700);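 active = thallium flux slope above the same plate's solvent-only control mean plus 3 SD; inconclusive = the two replicate wells disagree; inactive = no significant difference from solvent-only control wells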
KCC2 bumet counter – bumetanide-insensitive thallium flux in KCC2 cells with ouabain, counter-screen. shares compounds with KCC2 mod. AID 1714. HEK293-KCC2 + bumetanide/ouabain, thallium flux FluoZin2; active compounds read high. actives 49% (n = 3,700). normalized thallium flux at 10 µM;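 active = thallium entry rate above the same plate's blocked-transporter control wells by more than 3 SD; inconclusive = the two repeat wells disagree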;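 note: raw slope of fluorescence over initial fluorescence between 10 and 20 s after thallium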
KCC2 secondary2 – confirmation of human KCC2 transport modulators | actives 23% (n = 3,700) | AID 1715 | shares compounds with KCC2 mod | normalized thallium flux at 10 µM | HEK293-KCC2, thallium flux FluoZin2 fluorescence; actives lie on both sides; F/F0 rise rate, 10–20 s post-thallium;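 active = thallium flux slope more than 3 SD above or below the plate's solvent-only control mean, mostly below; inconclusive = the two repeat wells disagreed; inactive = no significant shift from solvent-only controls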;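 note: raw slope with 0.1% DMSO as baseline and bumetanide as block control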
HEK counter1 – counter-screen for KCC2 modulators: effect in parental HEK293 cells | shares compounds with KCC2 mod | thallium flux rate (normalised fluorescence) at 10 µM | actives 46% (n = 3,700) | thallium flux FluoZin2, ouabain; baseline-ratio fluorescence slope, 10–20 s after thallium | AID 1716;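 active = thallium flux rate significantly above the same plate's solvent-only control wells, beyond their mean plus 3 SD; inconclusive = the two replicate wells gave conflicting results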
KCC2 retest ouab – modulates human KCC2 on retest with ouabain | shares compounds with KCC2 mod | HEK293-KCC2, thallium flux FluoZin2 fluorescence; bidirectional: low = inhibitor, high = activator | raw Tl+ flux slope (below DMSO = inhibition, above = activation) at 10 µM | actives 48% (n = 3,700) | AID 1717;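 active = thallium flux slope beyond 3 SD from same-plate DMSO control mean in most replicates, usually higher, sometimes lower; inconclusive = repeat tests gave conflicting results; inactive = no significant difference from controls in most replicates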;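 note: slope of initial-normalized fluorescence between seconds 10 and 20 after thallium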
HEK293 Tl flux2 – counter-screen for KCC2 modulators: effect in parental HEK293 cells. shares compounds with KCC2 mod. thallium flux FluoZin-2 fluorescence slope. thallium flux slope at 10 µM. actives 33% (n = 3,700). AID 1718;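 active = thallium flux slope above the same plate's solvent-control mean plus 3 SD in both duplicate wells; inconclusive = duplicate wells that disagreed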;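 note: run without ouabain in cells lacking the KCC2 cotransporter; slope of fluorescence scaled to its starting value between 10 and 20 s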
KCNQ1 block val – reconfirmed blocker of the human KCNQ1 potassium channel. KCNQ1 cell line, FluxOR thallium flux fluorescence. AID 588353. inhibition, % at 10 µM. shares compounds with KCNQ1 block. actives 93% (n = 1,600);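 active = primary screen active, with duplicate mean exceeding buffer control mean plus 3 SD of buffer wells, cut at about 28% in these data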;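 note: 0% = buffer control ratio and 100% = XE991 inhibitor control ratio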
CHO Tl flux – counter-screen for KCNQ1 inhibitors: effect in parental CHO cells. fluorescence ratio (Tl flux) at 10 µM. actives 21% (n = 1,600). shares compounds with KCNQ1 block. parental CHO-K1, FluxOR thallium flux fluorescence ratio; active compounds read low; zero means no signal rise above baseline;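 active = mean of duplicate thallium-flux fluorescence ratios in parental host cells more than 5 SD below the buffer control mean, cut at about 0.38 in these data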;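 note: ratio is peak minus minimum fluorescence divided by baseline fluorescence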
KCNQ2 spec – rat KCNQ2 inhibition in KCNQ1 inhibitor specificity screen. shares compounds with KCNQ1 block. KCNQ2 cells, FluxOR thallium flux fluorescence. inhibition, % at 10 µM. actives 71% (n = 1,600);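 active = mean percent inhibition of the KCNQ2 thallium signal more than 5 SD above the buffer-only control wells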;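 note: KCNQ2 expressed in CHO cells; 0% = buffer control wells and 100% = XE-991 inhibitor control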
KCNQ1 KCNE1 spec – human KCNQ1/KCNE1 inhibition in KCNQ1 specificity screen; KCNQ1/KCNE1 cells, FluxOR thallium flux fluorescence; actives 77% (n = 1,600); AID 652147; inhibition, % at 10 µM; shares compounds with KCNQ1 block;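 active = mean percent inhibition of duplicate wells above the buffer-only control mean plus 3 SD of those controls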;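 note: 0% = buffer only wells and 100% = XE-991 inhibitor control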
KCNK9 block conf – human KCNK9 inhibitor confirmation; shares compounds with KCNK9 block; HEK293 KCNK9 cells, FluxOR thallium flux fluorescence; inhibition, % at 10 µM; actives 43% (n = 4,900); AID 492992;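 active = thallium signal inhibited by more than 5 SD of the compound-free buffer control wells, on both duplicate plates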;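 note: 0% = assay buffer control wells without compound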
Kir21 sel – mouse Kir2.1 off-target activity of KCNK9 modulators; shares compounds with KCNK9 block; Kir2.1 cells, FluxOR thallium flux fluorescence; inhibition, % at 10 µM; actives 4% (n = 4,900);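 active = thallium signal drop more than 5 SD beyond the mean of the no-compound control wells, seen in both duplicate plates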;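 note: signal is fluorescence rise after thallium addition divided by baseline fluorescence; plate controls were assay buffer only for no effect and full block by chlorpromazine control for full effect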
KCNK9 uninduced – non-induced cell nonspecific activity of KCNK9 modulators; shares compounds with KCNK9 block; non-induced KCNK9-HEK293, FluxOR thallium flux; inhibition, % at 10 µM; actives 40% (n = 4,900); AID 492997;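 active = thallium signal drop beyond 5 SD of the untreated control mean, on both duplicate plates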;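 note: plate controls were buffer only IC0 wells for no effect and SID17386958 at its maximal inhibitory level for full effect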
Numbers without * were called inactive.

Screening Cc1cccc(C(=O)NCC(=O)NCC2COc3ccccc3O2)c1 (stereo not given) returned hERG protect -7, KCNK9 block inactive, KCNK3 block inactive, KCNQ1 block inactive and KCNQ1 act inactive.
`Cc1cccc(N2C(=O)CC(N3CCC(c4nc5ccccc5[nH]4)CC3)C2=O)c1` (stereo not given) gave hERG protect -12, KCNK9 block inactive, KCNK3 block inactive, KCNQ1 block inactive and KCNQ1 act inactive.
Cn1ccnc1SCC(=O)Nc1ccc2c(c1)OC(F)(F)O2 was read as KCC2 mod -0.62, hERG protect -13, KCNK9 block inactive, KCNQ1 block inactive and KCNQ1 act inactive.
Screening O=c1c(/C=N/OCc2ccc(Cl)cc2Cl)c[nH]n1-c1cccc(Cl)n1 returned KCC2 mod 37*, hERG protect -3, KCNK9 block inactive, KCNK3 block inactive, KCNQ1 block 7*, KCNQ1 act inactive, KCC2 secondary 0.0081, KCC2 bumet counter 0.077*, KCC2 secondary2 0.075*, HEK counter1 0.071*, KCC2 retest ouab 0.073*, HEK293 Tl flux2 0.066*, KCNK9 block conf inactive, Kir21 sel inactive and KCNK9 uninduced inactive.
For O=C(CN1C(=O)S/C(=C\c2ccc(Cl)cc2)C1=O)NCCCn1ccnc1 the results were hERG protect -11, KCNK9 block inactive, KCNK3 block inactive, KCNQ1 block inactive and KCNQ1 act inactive.
For CCC(c1nnnn1Cc1cccs1)N1CCN(c2nc3ccccc3s2)CC1 (stereo not given) the results were KCC2 mod -4*, hERG protect -11, KCNK9 block -11*, KCNK3 block inactive, KCNQ1 block inactive, KCNQ1 act inactive, KCC2 secondary 0.0069, KCC2 bumet counter 0.0041, KCC2 secondary2 inconclusive, HEK counter1 0.0063*, KCC2 retest ouab 0.014*, HEK293 Tl flux2 0.011, KCNK9 block conf 30%*, Kir21 sel inactive and KCNK9 uninduced inactive.
For O=C1c2ccccc2NC(c2ccco2)N1O (stereo not given) the results were KCC2 mod 0.72, hERG protect 0, KCNK9 block inactive, KCNK3 block inactive, KCNQ1 block inactive and KCNQ1 act inactive.
Screening CCN(CC)CCNC(=O)c1nn(-c2ccc(Cl)cc2)c2c1CCc1cc(OC)ccc1-2 returned KCNK3 block inactive.
`N#C/C(=C/c1ccc(OCc2ccc(C(=O)O)cc2)c(Br)c1)c1cccc(F)c1` gave KCC2 mod -1.7, hERG protect -11, KCNK9 block inactive, KCNK3 block inactive, KCNQ1 block inactive, KCNQ1 act inactive, KCNK9 block conf inactive, Kir21 sel inactive and KCNK9 uninduced inactive.
Cc1cccc(OCC(=O)NCC(=O)N/N=C/c2cc(Br)ccc2OCc2ccccc2)c1 was read as KCC2 mod -0.16, hERG protect -7, KCNK9 block inactive, KCNK3 block inactive, KCNQ1 block inactive and KCNQ1 act inactive.
CCCCn1c(-c2csc(CCC)c2)n[nH]c1=S was read as KCC2 mod 37*, hERG protect 0, KCNK9 block inactive, KCNK3 block inactive, KCNQ1 block inactive, KCNQ1 act inactive, KCC2 secondary inconclusive, KCC2 bumet counter 0.08*, KCC2 secondary2 0.044*, HEK counter1 0.032*, KCC2 retest ouab 0.041*, HEK293 Tl flux2 0.031*, KCNK9 block conf inactive, Kir21 sel inactive and KCNK9 uninduced inactive.
For CN(Cc1ccccc1)C(=O)CSc1nc2ccccc2c(=O)n1Cc1ccco1 the results were KCC2 mod -3.5*, hERG protect -19, KCNK9 block inactive, KCNK3 block inactive, KCNQ1 block inactive, KCNQ1 act inactive, KCC2 secondary 0.0072, KCC2 bumet counter 0.0031*, KCC2 secondary2 0.026*, HEK counter1 0.0058*, KCC2 retest ouab 0.015*, HEK293 Tl flux2 inconclusive, KCNK9 block conf inactive, Kir21 sel inactive and KCNK9 uninduced inactive.
